Experimental data published in ChEMBL document CHEMBL1147015, “Design and synthesis of selective, high-affinity inhibitors of human cytochrome P450 2J2” (Bioorg Med Chem Lett, 2006).

Experiments:
Cytochrome P450 2J2 = molecular target: T1, Cytochrome P450 2J2 (Homo sapiens, UniProt P51589); experiment: Inhibition of human recombinant CYP2J2 expressed in baculovirus-infected Sf9 insect cells
T1 sequence (P51589 whole entry): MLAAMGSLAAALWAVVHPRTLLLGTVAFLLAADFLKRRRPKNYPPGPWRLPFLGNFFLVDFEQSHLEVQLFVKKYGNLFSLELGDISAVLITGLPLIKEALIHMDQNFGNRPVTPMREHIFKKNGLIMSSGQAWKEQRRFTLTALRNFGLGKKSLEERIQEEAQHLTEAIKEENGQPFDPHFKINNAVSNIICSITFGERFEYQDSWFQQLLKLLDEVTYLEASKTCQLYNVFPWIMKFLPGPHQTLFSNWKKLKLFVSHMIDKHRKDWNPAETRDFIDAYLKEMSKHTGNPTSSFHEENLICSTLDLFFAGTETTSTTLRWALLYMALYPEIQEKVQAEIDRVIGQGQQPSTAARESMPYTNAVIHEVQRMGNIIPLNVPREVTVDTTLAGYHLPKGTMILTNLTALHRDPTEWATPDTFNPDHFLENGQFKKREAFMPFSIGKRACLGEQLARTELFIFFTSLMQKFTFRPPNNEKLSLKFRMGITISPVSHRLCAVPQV
Outline: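 Ebastine hydroxylation used as the read-out. Ebastine (0.5 μM) plus inhibitor incubated at 37 °C for 2 or 4 min with Sf9 microsomes (1 nM CYP2J2) in 0.1 M phosphate buffer pH 7.4, 0.1 mM EDTA and NADPH-generating system. Stopped with cold CH3CN/CH3COOH (10:1); protein spun out; supernatant analysed by HPLC on C18. IC50 determined.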

Cytochrome P450 2C9 = Cytochrome P450 2C9 (Homo sapiens, UniProt P11712); experiment: Inhibition of human recombinant CYP2C9; format: ADME
Cytochrome P450 2C9, sequence (P11712 whole entry): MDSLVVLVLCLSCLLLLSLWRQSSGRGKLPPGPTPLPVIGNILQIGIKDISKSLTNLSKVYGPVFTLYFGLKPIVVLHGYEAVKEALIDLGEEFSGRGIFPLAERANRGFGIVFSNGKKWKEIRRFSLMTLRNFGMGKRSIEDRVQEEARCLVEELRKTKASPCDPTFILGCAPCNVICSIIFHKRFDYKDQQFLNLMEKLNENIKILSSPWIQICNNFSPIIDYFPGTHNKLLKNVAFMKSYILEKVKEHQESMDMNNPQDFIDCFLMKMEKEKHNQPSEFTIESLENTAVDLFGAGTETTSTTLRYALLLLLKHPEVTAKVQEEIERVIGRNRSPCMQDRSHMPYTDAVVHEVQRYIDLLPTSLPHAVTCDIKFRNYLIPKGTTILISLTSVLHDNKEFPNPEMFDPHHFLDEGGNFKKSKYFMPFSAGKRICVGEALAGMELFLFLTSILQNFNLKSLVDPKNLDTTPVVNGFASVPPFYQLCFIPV

Cytochrome P450 3A4 = Cytochrome P450 3A4 (Homo sapiens, UniProt P08684); experiment: Inhibition of human recombinant CYP3A4; format: ADME
Cytochrome P450 3A4, sequence (P08684 whole entry): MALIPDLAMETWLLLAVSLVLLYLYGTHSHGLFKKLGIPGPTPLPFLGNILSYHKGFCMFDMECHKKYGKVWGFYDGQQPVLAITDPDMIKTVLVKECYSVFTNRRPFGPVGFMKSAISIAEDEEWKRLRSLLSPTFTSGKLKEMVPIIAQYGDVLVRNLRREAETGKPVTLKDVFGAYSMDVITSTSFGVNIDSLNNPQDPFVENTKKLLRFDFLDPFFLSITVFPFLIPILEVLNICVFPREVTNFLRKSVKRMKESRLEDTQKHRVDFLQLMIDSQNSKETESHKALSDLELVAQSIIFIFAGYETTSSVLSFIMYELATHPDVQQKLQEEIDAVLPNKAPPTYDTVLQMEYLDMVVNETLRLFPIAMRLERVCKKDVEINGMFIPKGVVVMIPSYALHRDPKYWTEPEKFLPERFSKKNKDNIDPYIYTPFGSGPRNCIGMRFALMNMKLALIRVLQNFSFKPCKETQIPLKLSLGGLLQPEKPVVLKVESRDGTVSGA

Cytochrome P450 2B6 = molecular target: T2, Cytochrome P450 2B6 (Homo sapiens, UniProt P20813); experiment: Inhibition of human recombinant CYP2B6; format: ADME
T2 sequence (P20813 whole entry): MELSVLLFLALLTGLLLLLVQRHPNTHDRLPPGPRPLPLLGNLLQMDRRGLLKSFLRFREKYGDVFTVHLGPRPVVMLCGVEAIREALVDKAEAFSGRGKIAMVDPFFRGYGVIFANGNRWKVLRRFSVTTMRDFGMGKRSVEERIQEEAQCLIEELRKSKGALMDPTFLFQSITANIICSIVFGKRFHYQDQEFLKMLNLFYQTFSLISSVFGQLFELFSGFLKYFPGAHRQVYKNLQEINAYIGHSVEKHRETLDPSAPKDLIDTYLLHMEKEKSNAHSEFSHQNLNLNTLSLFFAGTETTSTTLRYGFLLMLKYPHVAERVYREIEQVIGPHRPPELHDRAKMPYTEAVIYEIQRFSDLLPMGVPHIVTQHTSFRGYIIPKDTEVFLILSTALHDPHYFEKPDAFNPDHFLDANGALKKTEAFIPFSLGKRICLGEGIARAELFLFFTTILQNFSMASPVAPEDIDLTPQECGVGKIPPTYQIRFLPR

Cytochrome P450 2C8 = molecular target: T3, Cytochrome P450 2C8 (Homo sapiens, UniProt P10632); experiment: Inhibition of human recombinant CYP2C8; format: ADME
T3 sequence (P10632 whole entry): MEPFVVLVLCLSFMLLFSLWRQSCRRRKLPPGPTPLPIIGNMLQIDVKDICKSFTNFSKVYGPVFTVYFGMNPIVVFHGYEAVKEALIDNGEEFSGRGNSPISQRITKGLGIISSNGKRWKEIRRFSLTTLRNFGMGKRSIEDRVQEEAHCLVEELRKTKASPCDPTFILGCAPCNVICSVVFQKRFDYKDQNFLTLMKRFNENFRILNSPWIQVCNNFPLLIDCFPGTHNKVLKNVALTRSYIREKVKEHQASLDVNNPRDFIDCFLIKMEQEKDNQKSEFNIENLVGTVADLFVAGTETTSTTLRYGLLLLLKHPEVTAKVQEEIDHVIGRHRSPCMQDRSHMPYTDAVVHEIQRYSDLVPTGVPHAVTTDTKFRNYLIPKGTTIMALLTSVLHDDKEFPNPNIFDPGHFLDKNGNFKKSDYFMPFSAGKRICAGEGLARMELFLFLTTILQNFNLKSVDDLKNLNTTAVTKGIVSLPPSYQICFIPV

| SMILES | IC50 (Cytochrome P450 2J2) | other results |
| --- | --- | --- |
| O=C(CCCN1CCC(C(O)(c2ccccc2)c2ccccc2)CC1)c1ccc(CCCO)cc1 | 1900 nM | – |
| O=C(CCCN1CCC(C(O)(c2ccccc2)c2ccccc2)CC1)c1ccc(Br)cc1 | 4200 nM | – |
| O=C(CCCN1CCC(C(O)(c2ccccc2)c2ccccc2)CC1)c1ccc(CC(F)F)cc1 | 2200 nM | – |
| O=C(CCCN1CCC(C(O)(c2ccccc2)c2ccccc2)CC1)c1ccc(CCO)cc1 | 1300 nM | – |
| CC(=O)OCCCc1ccc(C(=O)CCCN2CCC(C(O)(c3ccccc3)c3ccccc3)CC2)cc1 | 2500 nM | – |
| O=C(CCCN1CCC(C(O)(c2ccccc2)c2ccccc2)CC1)c1ccc2c(c1)OCO2 | 6700 nM | – |
| COc1ccc(C(=O)CCCN2CCC(C(O)(c3ccccc3)c3ccccc3)CC2)cc1 | 7600 nM | – |

Stronger by IC50 (Cytochrome P450 2J2), values ahead:

| IC50 (Cytochrome P450 2J2) | SMILES | other results |
| --- | --- | --- |
| 700 nM | Cc1ccc(C(=O)CCCN2CCC(C(O)(c3ccccc3)c3ccccc3)CC2)cc1 | – |
| 400 nM | C=CCc1ccc(C(=O)CCCN2CCC(C(O)(c3ccccc3)c3ccccc3)CC2)cc1 | IC50 (Cytochrome P450 2C9): 21000 nM; IC50 (Cytochrome P450 3A4): 5500 nM; IC50 (Cytochrome P450 2B6): 21000 nM; IC50 (Cytochrome P450 2C8): > 100000 nM |
| 700 nM | CCCCc1ccc(C(=O)CCCN2CCC(C(O)(c3ccccc3)c3ccccc3)CC2)cc1 | – |
| 600 nM | CCc1ccc(C(=O)CCCN2CCC(C(O)(c3ccccc3)c3ccccc3)CC2)cc1 | – |
| 400 nM | CCCc1ccc(C(=O)CCCN2CCC(C(O)(c3ccccc3)c3ccccc3)CC2)cc1 | IC50 (Cytochrome P450 2C9): 26000 nM; IC50 (Cytochrome P450 3A4): 7900 nM; IC50 (Cytochrome P450 2B6): 28000 nM; IC50 (Cytochrome P450 2C8): > 100000 nM; Ki (Cytochrome P450 2J2): 160 nM |
| 700 nM | CC(C)(C)c1ccc(C(=O)CCCN2CCC(C(O)(c3ccccc3)c3ccccc3)CC2)cc1 [TERFENADONE] | – |
